According to article PMC9037101 (RSC Advances, 2021):

Legend:
[1] = Stability of the analytes in rat plasma QC samples; assay type: in vitro ADME; conditions: for Free-thaw stability: Measured concentration / Free-thaw stability: Accuracy: 3 free thaw cycles; for Free-thaw stability: Accuracy / Long-tern stability: Accuracy: relative error; for Long-tern stability: Accuracy / Long-tern stability: Measured concentration: −20 °C for 21 d; for Short-tern stability: Measured concentration: room temperature for 8 h
In short: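 Rat (SD male) plasma QC samples at low, medium and high levels, six replicates each. Storage conditions: 4 h at room temperature after preparation, 8 h at room temperature (short-term), 21 days at −20 °C (long-term), and three freeze (−20 °C)/thaw (room temperature) cycles over three consecutive days. Samples were methanol-precipitated with internal standard and measured by HPLC-MS/MS. Stability was reported as relative error.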

[2] = assay type: in vivo, Sprague-Dawley (SD) rats; conditions: for AUC(0-inf) / AUC(0-t) / Cmax / Tmax / half-life: male, Sprague-Dawley, plasma, po, 15 mL kg^−1; for AUC(0-inf) / AUC(0-t) / Cmax / Tmax / half-life / absorption into blood (in words): rat; for absorption into blood (in words): oral administration of extract
[3] = double-peak phenomenon, rat plasma, oral extract

| Structure (SMILES) | Free-thaw stability: Measured concentration ([1]; high QC spiked concentration) | Free-thaw stability: Measured concentration ([1]; low QC spiked concentration) | Free-thaw stability: Measured concentration ([1]; medium QC spiked concentration) | Free-thaw stability: Accuracy ([1]; high QC spiked concentration) | Free-thaw stability: Accuracy ([1]; low QC spiked concentration) | Free-thaw stability: Accuracy ([1]; medium QC spiked concentration) | Long-tern stability: Accuracy ([1]; high QC spiked concentration) | Long-tern stability: Accuracy ([1]; low QC spiked concentration) | Long-tern stability: Accuracy ([1]; medium QC spiked concentration) | Short-tern stability: Measured concentration ([1]; high QC spiked concentration) | Short-tern stability: Measured concentration ([1]; low QC spiked concentration) | Short-tern stability: Measured concentration ([1]; medium QC spiked concentration) | Long-tern stability: Measured concentration ([1]; high QC spiked concentration) | Long-tern stability: Measured concentration ([1]; low QC spiked concentration) | Long-tern stability: Measured concentration ([1]; medium QC spiked concentration) | AUC(0-inf) [2] | Cmax [2] | Tmax [2] | half-life [2] | absorption into blood (in words) [2] | further results |
| --- | --- | --- | --- | --- | --- | --- | --- | --- | --- | --- | --- | --- | --- | --- | --- | --- | --- | --- | --- | --- | --- |
| COc1ccc(-c2cc(=O)c3c(O)cc(O)cc3o2)cc1 [Acacetin, acacetin] | 108.48 ± 6.51 ng/mL | 4.81 ± 0.22 ng/mL | 26.99 ± 4.36 ng/mL | 6.21% | 4.11% | 3.13% | 3.46% | 4.11% | 1.38% | 107.02 ± 3.38 ng/mL | 4.69 ± 0.36 ng/mL | 27.31 ± 5.34 ng/mL | 105.68 ± 9.65 ng/mL | 4.81 ± 0.27 ng/mL | 26.53 ± 3.21 ng/mL | 17.7 ng·h/mL | 31.9 ± 17.6 ng/mL | 10 min | 96.87 ± 0.12 min | rapidly absorbed | AUC(0-t) [2]: 15.3 ng·h/mL |
| C[C@@H]1O[C@@H](O[C@@H]2[C@@H](O)[C@H](OCCc3ccc(O)c(O)c3)O[C@H](CO)[C@H]2OC(=O)/C=C/c2ccc(O)c(O)c2)[C@H](O)[C@H](O)[C@H]1O [Acteoside, acteoside] | 2132.91 ± 11.91 ng/mL | 2.1 ± 0.14 ng/mL | 544.87 ± 4.54 ng/mL | 5.21% | 3.45% | 4.92% | 6.94% | 1.97% | 4.16% | 2150.14 ± 11.92 ng/mL | 2.11 ± 0.13 ng/mL | 548.82 ± 2.92 ng/mL | 2167.98 ± 18.52 ng/mL | 2.07 ± 0.12 ng/mL | 540.92 ± 9.44 ng/mL | – | 650 ± 16.4 ng/mL | 10 min | 46.8 ± 0.35 min | rapidly absorbed | – |
| O=c1cc(-c2ccc(O)cc2)oc2cc(O)cc(O)c12 [Apigenin, apigenin] | 494.36 ± 4.99 ng/mL | 7.34 ± 0.32 ng/mL | 124.68 ± 6.33 ng/mL | 5.51% | 3.67% | 6.63% | 3.51% | 7.06% | 6.48% | 490.89 ± 7.31 ng/mL | 7.17 ± 1.91 ng/mL | 123.78 ± 2.47 ng/mL | 484.98 ± 5.09 ng/mL | 7.58 ± 0.51 ng/mL | 124.51 ± 4.02 ng/mL | – | 146 ± 14.9 ng/mL | 180 min | 298.5 ± 0.16 min | absorbed very slowly | time of first peak of the plasma concentration–time curve [2, 3]: 5 min; time of second peak of the plasma concentration–time curve [2, 3]: 180 min |
| O=c1cc(-c2ccc(O)c(O)c2)oc2cc(O)cc(O)c12 [Luteolin, luteolin] | 258.35 ± 4.86 ng/mL | 6.60 ± 0.18 ng/mL | 66.03 ± 2.64 ng/mL | 4.35% | 4.43% | 6.21% | 5.43% | 6.01% | 8.32% | 260.55 ± 0.49 ng/mL | 6.76 ± 0.18 ng/mL | 64.88 ± 0.92 ng/mL | 261.02 ± 4.65 ng/mL | 6.7 ± 0.76 ng/mL | 67.34 ± 3.63 ng/mL | 35.4 ng·h/mL | 77.4 ± 25.7 ng/mL | 5 min | 36.08 ± 0.24 min | – | – |
| O=c1c(O)c(-c2ccc(O)c(O)c2)oc2cc(O)cc(O)c12 [Quercetin, quercetin] | 67.46 ± 2.42 ng/mL | 2.78 ± 0.89 ng/mL | 17.48 ± 1.19 ng/mL | 4.62% | 5.30% | 6.72% | 6.02% | 3.03% | 5.43% | 66.98 ± 7.47 ng/mL | 2.80 ± 1.62 ng/mL | 17.12 ± 1.22 ng/mL | 68.36 ± 3.68 ng/mL | 2.72 ± 0.32 ng/mL | 17.27 ± 2.69 ng/mL | 18.2 ng·h/mL | 20.1 ± 24.9 ng/mL | 5 min | 46.03 ± 0.09 min | rapidly absorbed | AUC(0-t) [2]: 9.31 ng·h/mL |
| C[C@@H]1O[C@@H](OC[C@H]2O[C@@H](Oc3c(-c4ccc(O)c(O)c4)oc4cc(O)cc(O)c4c3=O)[C@H](O)[C@@H](O)[C@@H]2O)[C@H](O)[C@H](O)[C@H]1O [Rutin] | 437.7 ± 10.02 ng/mL | 6.2 ± 1.88 ng/mL | 110.30 ± 8.24 ng/mL | 4.58% | 2.48% | 7.54% | 2.55% | 4.30% | 4.68% | 426.82 ± 18.15 ng/mL | 6.36 ± 6.81 ng/mL | 108.48 ± 7.41 ng/mL | 429.20 ± 19.79 ng/mL | 6.31 ± 5.88 ng/mL | 107.37 ± 9.98 ng/mL | – | 131 ± 18.3 ng/mL | 5 min | – | rapidly absorbed | AUC(0-t) [2]: 50.7 ng·h/mL; AUC0–∞ (mean ± SD) ([2]; rat plasma, single oral administration of extract 15 mL kg^−1, n = 6): 3039.62 ± 54.07 ng/L/h |
